What was measured:
[1] = Cytotoxicity against HEK293T cells assessed as reduction in cell viability after 24 hrs by CellTiter-Glo luminescent assay; format: cell-based, HEK-293T; details: human
Method in brief: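 HEK 293T cell viability was measured by CellTiter-Glo luminescence after 24 h exposure to serial dilutions. Data were normalized to untreated cells (100%) and reagent background (0%). CC50, the concentration reducing viability by 50%, came from a five-parameter asymmetric fit.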

Chikungunya virus [2] = test: Antiviral activity against full length Gaussia princeps Gluc-tagged Chikungunya virus IMT infected in HEK293T cells assessed as reduction in virus infection after 24 hrs by Gaussia luciferase reporter gene assay; format: functional, cell-based; details: HEK-293T
[3] = Selectivity index, ratio of CC50 for HEK293T cells to EC50 for full length Gaussia princeps Gluc-tagged Chikungunya virus IMT; format: toxicity; details: human, read-out: Ratio CC50/EC50
[4] = Half life in human liver microsomes; format: ADME, microsome
Method in brief: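 Compounds were incubated with human liver microsomes. Half-life = ln(2)/slope, where the slope is ln(% detected) plotted against time, using the mean of at least 3 independent experiments.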

Chikungunya virus [5] = test: Antiviral activity against wild type Chikungunya virus IMT infected in HEK293T cells assessed as reduction in virus infection after 24 hrs by FITC immunofluorescence-based single cell quantification high content screening assay; format: functional; details: HEK-293T

Row | Structure (SMILES) | CC50 at 24 h [1] [µM] | EC50 (Chikungunya virus [2]) [µM] | selectivity ratio [3] | half-life [4] [min] | EC50 (Chikungunya virus [5]) [µM]
1 | CCCNC(=O)C1CCN(C(=O)c2cc(Br)cn2Cc2ccc(OC)cc2)CC1 | 55 | 21.4 | 2.6 | 2.17 | 
2 | CCCNC(=O)C1CCN(C(=O)c2cc3nc(Br)sc3n2Cc2ccc(OC)cc2)CC1 | 46.8 | 2.22 | 21 | 22.1 | 3.87
3 | CCCNC(=O)[C@@H]1C[C@H]2CCC[C@@H](C1)[C@@H]2NC(=O)c1cc2sc(Br)cc2n1Cc1ccc(OC)cc1 | > 100 | 14 | > 7.1 | 45.1 | 
4 | CCCNC(=O)C1CCN(C(=O)c2cc3ccccc3n2Cc2ccc(OC)cc2)CC1 | 26 | 7.86 | 3.3 | 2.66 | 8.26
5 | CCCNC(=O)[C@H]1[C@@H]2CCC[C@H]1CN(C(=O)c1cc3sc(-c4ccccc4)nc3n1Cc1ccc(OC)cc1)C2 | > 100 | 9.64 | > 10 | 35.1 | 12.5
6 | CCCNC(=O)C1CC12CCN(C(=O)c1cc3sc(Br)nc3n1Cc1ccc(OC)cc1)CC2 (stereo not given) | 81.3 | 8.21 | 9.9 | 4.97 | > 25
7 | CCCNC(=O)C1CCN(C(=O)c2cc3sc(-c4ccccc4F)cc3n2Cc2ccc(OC)cc2)CC1 |  |  |  | 35.5 | 
8 | CCCNC(=O)[C@H]1[C@@H]2CCC[C@H]1CN(C(=O)c1cc3sc(Br)cc3n1Cc1ccc(OC)cc1)C2 | > 100 | 6.98 | > 14 | 3.62 | 14.8
9 | CCCNC(=O)C1CCN(C(=O)c2cc3cc(Br)ccc3n2Cc2ccc(OC)cc2)CC1 | > 100 | > 100 |  | 3.94 | 
10 | CCCNC(=O)C1CC12CCN(C(=O)c1cc3sc(-c4ccccc4)nc3n1Cc1ccc(OC)cc1)CC2 (stereo not given) | > 100 | 7.7 | > 13 | 41.8 | 14.1
11 | CCCNC(=O)C1CCN(C(=O)c2cc3[nH]cnc3n2Cc2ccc(OC)cc2)CC1 | > 100 | 42.8 | > 2.3 | 76.2 | 
12 | CCCNC(=O)C1CCN(C(=O)c2cc3oc(Br)cc3n2Cc2ccc(OC)cc2)CC1 | 21.9 | 1.93 | 11 | 9.5 | 1.86
13 | CCCNC(=O)[C@@H]1CCCN1C(=O)c1cc2sc(Br)cc2n1Cc1ccc(OC)cc1 | 72.4 | 21.2 | 3.4 | 18.2 | 
14 | CCCNC(=O)[C@H]1CC[C@H](NC(=O)c2cc3sc(Br)cc3n2Cc2ccc(OC)cc2)CC1 | > 100 | 14.3 | > 7 | 3.97 | 
15 | CCCNC(=O)[C@@H]1[C@@H]2CCC[C@H]1CN(C(=O)c1cc3sc(Br)cc3n1Cc1ccc(OC)cc1)C2 | > 100 | 12.6 | > 7.9 |  | 
16 | CCCNC(=O)C1CCN(C(=O)c2ccc(Br)n2Cc2ccc(OC)cc2)CC1 | > 100 | 16.8 | > 6 | 7.32 | 
17 | CCCCC(=O)C1CCN(C(=O)c2cc3sccc3n2Cc2ccc(OC)cc2)CC1 |  |  |  | 6.3 | 
18 | CCCNC(=O)C1CCN(C(=O)c2cc3sc(Br)nc3n2Cc2ccc(OC)cc2)CC1 | 36.7 | 1.06 | 35 | 2.99 | 2.96
19 | CCCNC(=O)C1CCN(C(=O)c2cc3cc(Br)sc3n2Cc2ccc(OC)cc2)CC1 | > 100 | 13.6 | > 7.3 | 7.61 | 
20 | CCCNC(=O)C1CCN(C(=O)c2cc3ncsc3n2Cc2ccc(OC)cc2)CC1 | 42.7 | 9.39 | 4.5 | 32.6 | 14
21 | [2H]C([2H])([2H])C([2H])(NC(=O)C1CCN(C(=O)c2cc3sc(Br)cc3n2Cc2ccc(OC)cc2)CC1)C([2H])([2H])[2H] | > 100 | 1.55 | > 65 | 5.33 | 1.63
22 | CCCNC(=O)C1CC12CN(C(=O)c1cc3sc(Br)cc3n1Cc1ccc(OC)cc1)C2 (stereo not given) | > 100 | 20.2 | > 5 | 19.5 | 
